Experimental data as given in ChEMBL document CHEMBL2157989, “Synthesis and biological evaluation of antibody conjugates of phosphate prodrugs of cytotoxic DNA alkylators for the targeted treatment of cancer” (J Med Chem, 2012).
pIC50: −log10 of the molar value. Values after ≈ are worked out from the molar mass of the structure shown.

Columns and labels:
Ramos = experiment: Cytotoxicity against human Ramos cells assessed as cell survival after 72 hrs by clonogenic assay; assay type: functional, cell-based
Method in brief: (§1)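 Cells were kept in RPMI 1640 with 10% heat-inactivated FBS at 37 °C and 6% CO₂. They were plated at 1000–5000 cells/well and exposed to 0–3 nM test agent for 72 h. Medium was then replaced and colonies grew for 7–10 days in total after plating. Colonies were fixed and stained with 0.2% crystal violet in 10% formalin/PBS, then counted. Surviving fraction = colonies in treated wells / colonies in control wells; IC₅₀ was taken from this.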

[1] = Solubility in DMA at 1.5 mg sonicated for 45 mins followed by centrifugation for 45 mins by UV/Vis spectroscopy; assay type: physicochemical; settings: 0.75 h
Method in brief: (§2)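 Solid compound (~1.5 mg) in the stated solvent was sonicated 45 min, then centrifuged at 1400g for 45 min. The supernatant concentration was read by UV/vis at 340 nm, using ε = 41500 M⁻¹ cm⁻¹ for the free phenols and 34500 M⁻¹ cm⁻¹ for the phosphate prodrugs (pH 7.0 values).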

[2] = Solubility in acetone at 1.5 mg sonicated for 45 mins followed by centrifugation for 45 mins by UV/Vis spectroscopy; assay type: physicochemical; settings: 0.75 h
[3] = Solubility in dichloromethane at 1.5 mg sonicated for 45 mins followed by centrifugation for 45 mins by UV/Vis spectroscopy; assay type: physicochemical; settings: 0.75 h
[4] = Solubility of the compound in 100% buffer at pH 7 at 1.5 mg sonicated for 45 mins followed by centrifugation for 45 mins by UV/Vis spectroscopy; assay type: physicochemical
[5] = Solubility of the compound in 10% DMA and 90% buffer at pH 7 at 1.5 mg sonicated for 45 mins followed by centrifugation for 45 mins by UV/Vis spectroscopy; assay type: physicochemical
Method in brief: (§3)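 About 1.5 mg of compound is sonicated for 45 min in pH 7.0 buffer containing 10% or 20% DMA, then centrifuged at 1400g for 45 min. Supernatant concentration is read by UV/vis at 340 nm. ε at pH 7.0 is 41500 M⁻¹ cm⁻¹ for DC1–SR₂ compounds and 34500 M⁻¹ cm⁻¹ for phosphate prodrugs.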

[6] = Solubility in DMF at 1.5 mg sonicated for 45 mins followed by centrifugation for 45 mins by UV/Vis spectroscopy; assay type: physicochemical; settings: 0.75 h; method in brief: as §2
[7] = Solubility in ethyl acetate at 1.5 mg sonicated for 45 mins followed by centrifugation for 45 mins by UV/Vis spectroscopy; assay type: physicochemical; settings: 0.75 h; method in brief: as §2
[8] = Solubility in water at 1.5 mg sonicated for 45 mins followed by centrifugation for 45 mins by UV/Vis spectroscopy; assay type: physicochemical; settings: 0.75 h; method in brief: as §2
HL-60 = experiment: Cytotoxicity against human HL60 cells assessed as cell survival after 72 hrs by clonogenic assay; assay type: functional, cell-based; settings: HL-60, 72 h; method in brief: as §1
[9] = Cytotoxicity against human NAMALWA cells assessed as cell survival after 72 hrs by clonogenic assay; assay type: functional, cell-based; settings: NAMALVA; method in brief: as §1
[10] = Solubility in chloroform at 1.5 mg sonicated for 45 mins followed by centrifugation for 45 mins by UV/Vis spectroscopy; assay type: physicochemical; settings: 0.75 h; method in brief: as §2
[11] = Solubility in THF at 1.5 mg sonicated for 45 mins followed by centrifugation for 45 mins by UV/Vis spectroscopy; assay type: physicochemical; settings: 0.75 h
[12] = Solubility in methanol at 1.5 mg sonicated for 45 mins followed by centrifugation for 45 mins by UV/Vis spectroscopy; assay type: physicochemical; settings: 0.75 h; method in brief: as §2
[13] = Solubility of the compound in 20% DMA and 80% buffer at pH 7 at 1.5 mg sonicated for 45 mins followed by centrifugation for 45 mins by UV/Vis spectroscopy; assay type: physicochemical; method in brief: as §3
[14] = Solubility in hexane at 1.5 mg sonicated for 45 mins followed by centrifugation for 45 mins by UV/Vis spectroscopy; assay type: physicochemical; settings: 0.75 h; method in brief: as §2
[15] = Solubility in DMSO at 1.5 mg sonicated for 45 mins followed by centrifugation for 45 mins by UV/Vis spectroscopy; assay type: physicochemical; settings: 0.75 h; method in brief: as §2
[16] = Solubility in dioxane at 1.5 mg sonicated for 45 mins followed by centrifugation for 45 mins by UV/Vis spectroscopy; assay type: physicochemical; settings: 0.75 h
COLO 205 = experiment: Cytotoxicity against human COLO205 cells assessed as cell survival after 72 hrs by clonogenic assay; assay type: functional, cell-based; settings: COLO 205, 72 h; method in brief: as §1
[17] = Solubility in ethanol at 1.5 mg sonicated for 45 mins followed by centrifugation for 45 mins by UV/Vis spectroscopy; assay type: physicochemical; settings: 0.75 h; method in brief: as §2
[18] = Solubility in toluene at 1.5 mg sonicated for 45 mins followed by centrifugation for 45 mins by UV/Vis spectroscopy; assay type: physicochemical; settings: 0.75 h; method in brief: as §2
[19] = Solubility of the compound in 5% DMA and 95% buffer at pH 7 at 1.5 mg sonicated for 45 mins followed by centrifugation for 45 mins by UV/Vis spectroscopy; assay type: physicochemical
Method in brief: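 For buffers with 5% or less DMA, a 50 mM stock of compound in DMA is diluted 20–100 times into pH 7.0 buffer. It is then sonicated for 45 min and centrifuged at 1400g for 45 min. Supernatant is quantified by UV/vis at 340 nm, with ε of 41500 (DC1–SR₂ compounds) or 34500 M⁻¹ cm⁻¹ (phosphate prodrugs).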

Row | solubility [1] | solubility [2] | solubility [3] | solubility at 0.75 h [4] [µM] | solubility at 0.75 h [5] [µM] | solubility [6] | solubility [7] | solubility [8] | solubility [10] | solubility [11] | solubility [12] | solubility at 0.75 h [13] [µM] | solubility [14] | solubility [15] | solubility [16] | solubility [17] | SMILES | pIC50 (Ramos) | pIC50 (HL-60) | pIC50 [9] | pIC50 (COLO 205) | other results
1 | soluble | soluble | Insoluble | < 0.1 | 1 (≈ 0.684 µg/mL) | soluble | Insoluble | Insoluble | Insoluble | soluble | Insoluble | 3 (≈ 2.05 µg/mL) | Insoluble | soluble | soluble | Insoluble | CSSCCC(=O)Nc1ccc2[nH]c(C(=O)Nc3ccc4[nH]c(C(=O)N5C[C@@H](CCl)c6c5cc(O)c5ccccc65)cc4c3)cc2c1 | 10.66 | 10.49 | 11.00 | 9.60 | solubility [18]: Insoluble; solubility at 0.75 h [19]: < 1 µM
2 | soluble | soluble | Insoluble | < 0.1 | 1 (≈ 0.726 µg/mL) | soluble | Insoluble | Insoluble | Insoluble | soluble | Insoluble | 3 (≈ 2.18 µg/mL) | Insoluble | soluble | soluble | Insoluble | CSSC(C)(C)CCC(=O)Nc1ccc2[nH]c(C(=O)Nc3ccc4[nH]c(C(=O)N5C[C@@H](CCl)c6c5cc(O)c5ccccc65)cc4c3)cc2c1 | 10.74 | 10.60 | 10.68 | 9.66 | solubility [18]: Insoluble; solubility at 0.75 h [19]: < 1 µM
